The test system of series [1] is TRPV4 channel. In words: Whole-cell patch clamp, GSK101-evoked TRPV4 currents in HEK293. Format: cell-based. As to conditions: GSK101 0.3 μmol/L, extracellular; ∼25 °C. In outline:
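HEK293 cells were transiently transfected with TRPV4 by lipofection. Whole-cell voltage clamp was performed 24 h after transfection at ~25 °C; currents were filtered at 2 kHz and digitized at 10 kHz. Current was evoked by the TRPV4 activator GSK101, with GSK219 as the selective inhibitor. Test compound stock was freshly diluted in normal saline.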
A general note: The patch-clamp technique gives a direct electrical read-out from membranes.

The subject of series [2] is rats (analgesic tolerance, CCI). In words: Chronic analgesic tolerance in CCI neuropathic pain. Format: in vivo, rat.
The test system of series [3] is mice (conditioned place preference). The series can be described thus: Conditioned place preference. Format: in vivo, mouse. The settings on record: s.c.; morphine 10 mg/kg; P10581 2 μg/kg, 100 μL; n = 5. In a few lines: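 Two-chamber boxes (20 × 20 × 20 cm), one with vertical black-white stripes and one with horizontal stripes. Conditioning training was repeated for 4 days. On Day 5, 24 h after the final dose, mice were placed in the central chamber with free access to both chambers for 15 min. Score = time on the drug-paired side postconditioning minus preconditioning. Dosing was blinded.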

The test system of series [4] is TRPV4 channel. In words: Analgesia in homozygous Trpv4−/− mice, CFA pain. Format: in vivo, mouse. As to conditions: 5 mg/kg, 2 h or 3 h post-injection; n = 4–5.
The test system of series [5] is rats (mechanical hyperalgesia induced by Carr.). In words: Randall–Selitto test, carrageenan inflammatory pain, peptide given i.d. Format: in vivo, Sprague–Dawley rat. In a few lines:
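SD rats (180–220 g) received Carr. (1%, 5 μL) i.d. into the right hindpaw after baseline PWT. Test compound was given i.d. in 5 μL at the inflamed site 1.5 h after Carr. PWT was measured 2 h after dosing. AUC (g·min) was calculated per rat, and ΔPWT = PWT(post-drug) − PWT(pre-drug). Saline was the control. Dosing was blinded; mean ± SEM.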

For the next series, the system named is rats (thermal pain). In words: Thermal laser test of hot pain. The settings on record: i.d. 1200 ng/kg, 5 μL; laser 52.5 ± 0.5 °C; n = 5. Format: in vivo, rat.
A further series concerns rats (cold pain). The series can be described thus: Cold plantar test. Format: in vivo, rat. The settings on record: i.d. 1200 ng/kg, 5 μL; n = 5.
The subject of series [6] is stretch-activated cationic currents in mammalian astrocytes, cardiomyocytes, and the central nervous system. The settings on record: ref [23], [24], [25], [26]; cited from earlier work.
Series [7] has as its system rats (mechanical hyperalgesia and neuropathic pain). As to conditions: ref [1], [27]; cited from earlier work.
Another series relates to Piezo1/Piezo2 channel. The settings on record: ref [63], [64]; cited from earlier work.
Another series deals with TRPC1 and TRPC6. As to conditions: MS channels in DRG neurons; ref [27]; cited from earlier work.

No end group written: not given here.

Regarding `CC(C)C[C@H](NC(=O)c1cc2ccccc2s1)C(=O)N1CCN(C(=O)[C@H](CO)NS(=O)(=O)c2ccc(Cl)cc2Cl)CC1` [GSK101], in the series on TRPV4 channel [1], the “activation of TRPV4 current” value is “robust increase in the currents”.

For `CN1CC[C@]23c4c5ccc(O)c4O[C@H]2[C@@H](O)C=C[C@H]3[C@H]1C5` [morphine], the “loss of anti-hyperalgesic effect on repeated injection” value in series [2] (i.d. 5 mg/kg twice a day, CCI) is “completely lost its anti-hyperalgesic effect from Day 4”. In addition, the “chronic tolerance after repeated injections” value in [2] (i.d. twice a day, 9 days, from Day 8 after CCI, morphine 5 mg/kg, P10581 8 μg/kg) is recorded as “time-dependent decrease in PWT”. Further, in [3], the CPP preference score entry was “significantly increased CPP scores”. Besides, the “anti-hyperalgesic effect of morphine in WT vs. Trpv4-deficient mice” value in the series on TRPV4 channel [4] was “equally effective in the anti-hyperalgesic effects among wild-type and Trpv4-deficient mice”.

Consider “GsMTx4 (GCLEFWWKCNPNDDKCCRPKLKCSKLFKLCNFSF; ends and bridges not checked; cysteine pairing not given here; UniProt Q7YT39 47-80, looked up)”, for which, in series [5] (i.d. 0.6 μg/kg, 5 μL, n = 6), the “effect on PWT at low dose” value is “only a mild impact on PWT”. Moreover, the “IC50 for anti-hyperalgesic effect (ΔPWT)” value in series [5] (i.d., 2 h after injection, Hill equation fit, n = 5 per group, mean ± SEM) was 689.3 ± 21.5 ng/kg. In addition, the “dose dependence of analgesic effect” value in [5] (i.d., Fig. 1G) is “dose-dependent”. Also, in the series with rats (thermal pain), the “effect on paw withdrawal latency (PWL), hot pain” value is “did not change their PWL when compared to the saline group”. The “effect on PWL, cold pain” value in the series on rats (cold pain) was “neither P10581 nor GsMTx4 at 1200 ng/kg (i.d. 5 μL) affected PWL following cold stimulus”. Further, the “inhibition of stretch-activated cationic currents” value in [6] was “inhibit stretch-activated cationic currents”. Besides, the “reduction of mechanical hyperalgesia and neuropathic pain” value in series [7] is “reduce mechanical hyperalgesia and neuropathic pain in rats”. For the same molecule, the “channel sensitivity to GsMTx4” value is listed as “sensitive to GsMTx4” in the series with Piezo1/Piezo2 channel; “GsMTx4-sensitive” with TRPC1 and TRPC6.

These data come from publication PMC12069899 (Acta Pharmaceutica Sinica. B, 2024).
